Results gathered from unrelated publications.
Protocols differ between the studies behind these lines.

SMILES	tested on	test	test system	conditions	quantity	result
COC(=O)c1cc(-c2cccc(NC(=O)Nc3cccc(C#N)c3)c2)on1	Mycobacteroides chelonae	microbial growth, broth dilution	ATCC35752	48 h	MIC	> 64 µg/mL
COc1cc(OC)c(C=C2C(O)=Nc3ccccc32)c(OC)c1	MB002	cell growth or viability		7 days	IC50	0.0585 µM
O=c1c2ccccc2nc(/C=C/c2ccc(C(F)(F)F)cc2)n1-c1cccc(O)c1	Enterococcus faecium	microbial growth, broth dilution	NCTC7171		MIC	32 µg/mL
COC(=O)c1cc(-c2cccc(NC(=O)Nc3ccccc3F)c2)on1	Mycobacteroides chelonae	microbial growth, broth dilution	ATCC35752	48 h	MIC	> 64 µg/mL
O=C1[O][Pt]2([NH][C@@H]3CCCC[C@H]3[NH]2)[O]C1=O	HD-MB03	cell growth or viability		7 days	IC50	2.33 µM
CO[C@H]1/C=C/O[C@@]2(C)Oc3c(C)c(O)c4c(O)c(c(/C=N/N5CCN(C)CC5)c(O)c4c3C2=O)NC(=O)/C(C)=C\C=C\[C@H](C)[C@H](O)[C@@H](C)[C@@H](O)[C@@H](C)[C@H](OC(C)=O)[C@@H]1C	Mycobacteroides chelonae	microbial growth		72 h	MIC	< 0.78 µM
N.N.[Cl][Pt][Cl]	CCD 19Lu	cell growth or viability		48 h	IC50	84.4 µM
O=C(O)c1ccc(/C=C/c2nc3ccccc3c(=O)n2-c2cccc(O)c2)cc1	Enterococcus faecium	microbial growth, broth dilution	NCTC7171		MIC	64 µg/mL
COC(=O)c1cc(-c2cccc(NC(=S)Nc3ccc(OC)cc3)c2)on1	Mycobacteroides chelonae	microbial growth, broth dilution	ATCC35752	48 h	MIC	> 64 µg/mL
CC[C@H](C)[C@@H]([C@@H](CC(=O)N1CCC[C@H]1[C@H](OC)[C@@H](C)C(=O)N[C@@H](Cc1ccccc1)C(=O)O)OC)N(C)C(=O)[C@@H](NC(=O)[C@H](C(C)C)N(C)C(=O)CCc1cn(CCOCCOCCOCCOCC(=O)NCc2ccc(CN3C(=O)[C@H]4CC(=O)N[C@H](C(=O)O)CC(=O)NCC(=O)N[C@@H](CCCNC(=N)N)C(=O)NC[C@H]3C(=O)N4)cc2)nn1)C(C)C	M21	cell growth or viability, MTT		72 h	IC50	> 1 µM
COc1ccc(/C=C/c2nc3ccccc3c(=O)n2-c2cccc(O)c2)cc1	Enterococcus faecium	microbial growth, broth dilution	NCTC7171		MIC	64 µg/mL
COc1cc(C(=O)NC2CCN(C)CC2)c(F)cc1Nc1ncc2c(n1)N(C1CCCC1)CC(F)(F)C(=O)N2C	MB002	cell growth or viability		7 days	IC50	0.0136 µM
